Results gathered from unrelated publications.
Lines come from different studies, so protocols differ.
Cell line: NCI-H1975
Observed: cell growth or viability

For `CCCn1cnc2ccc(-c3ccc(NC(=O)CC4CC4)nc3)cc2c1=O`, the IC50 was 3.48 µM (CCK-8; 72 h).
`COc1ccc2/c(=N/c3ccccc3NC(=O)[C@H](C)N)cc(-c3ccc4c(c3)OCCO4)oc2c1` has an inhibition of 5.17% (CCK-8; 1 µM).
The IC50 of `C#Cc1cccc(Nc2ncnc3cc(OCCOC)c(OCCOC)cc23)c1` is reported as 5.72 µM (MTT; 72 h).
`N[C@@H](CO)C(=O)Nc1ccccc1/N=c1\cc(-c2ccc3c(c2)OCO3)oc2ccccc12` has an inhibition of -1.95% (CCK-8; 1 µM).
For `COc1cccc(NC(=O)Nc2nc3cc(-c4ccc5ncn(CCN(C)C)c(=O)c5c4)ccc3s2)c1`, the IC50 was over 20 µM (MTT; 72 h).
`CC(C)(C)[C@H](N)C(=O)Nc1ccccc1/N=c1\cc(-c2ccc3c(c2)OCCO3)oc2cc(F)ccc12` has an inhibition of -7.44% (CCK-8; 1 µM).
For `Cc1ccc(NC(=O)Nc2nc3cc(-c4ccc5ncn(Cc6ccccc6)c(=O)c5c4)ccc3s2)cc1`, the IC50 was over 20 µM (MTT; 72 h).
`CCCn1cnc2ccc(-c3ccc(NC(=O)c4ccccc4)nc3)cc2c1=O` gave an IC50 of 0.095 µM (CCK-8; 72 h).
`COc1ccc(NC(=O)Nc2nc3cc(-c4ccc5ncn(CCN(C)C)c(=O)c5c4)ccc3s2)cc1` gave an IC50 of over 20 µM (MTT; 72 h).
For `CCCCC(=O)Nc1ccc(-c2ccc3ncn(CC4CCC4)c(=O)c3c2)cn1`, the IC50 was 1.4 µM (CCK-8; 72 h).
